Results from different studies.
Lines come from different studies, so protocols differ.

Structure (SMILES) | host | matrix | route | dose | setting | endpoint | value
CN[C@H](CC(C)C)C(=O)N[C@H]1C(=O)N[C@@H](CC(N)=O)C(=O)N[C@H]2C(=O)NC3C(=O)N[C@H](C(=O)N[C@H](C(=O)NCCC[N+](C)(C)C)c4cc(O)cc(O)c4-c4cc3ccc4O)[C@H](O)c3ccc(c(Cl)c3)Oc3cc2cc(c3OC2OC(CO)C(O)[C@H](O)[C@@H]2O[C@H]2CC(C)(NCc3ccc(-c4ccc(Cl)cc4)cc3)[C@H](O)[C@H](C)O2)Oc2ccc(cc2Cl)[C@H]1O (some centres unmarked) | mouse | plasma | intravenous | 10 mg/kg |  | AUC | 81.1 µg·h/mL
CN1CCCCC1Cn1cc(C(=O)c2cc([N+](=O)[O-])ccc2I)c2ccccc21 (racemic) | mouse | plasma | oral | 25 mg/kg |  | AUC | 1.23 µg·h/mL
C[C@]12CC[C@H](n3ccnc3)CC1=CC[C@@H]1[C@@H]2CC[C@]2(C)C(n3cnc4ccccc43)=CC[C@@H]12.Cl | male CD-1 mouse | plasma | oral | 10 mg/kg |  | AUC(0-t) | 22600 ng·h/mL
CCN(CC)CCCC[C@H](NC(=O)[C@H](CC(C)C)NC(=O)[C@H](C)NC(=O)[C@H](Cc1ccccc1)NC(=O)c1ccc(C(C)(C)C)cc1)C(=O)N[C@@H](CO)C(=O)OC | male Swiss mouse | blood | intravenous | 3 mg/kg |  | AUC(0-t) | 1890 ng·h/mL
C[C@]12CC[C@H](O)CC1=CC[C@@H]1[C@@H]2CC[C@]2(C)C(n3cnc4ccccc43)=CC[C@@H]12.Cl | mouse | plasma | intravenous | 1 mg/kg |  | AUC(0-t) | 44.3 ng·h/mL
NCC(=O)Nc1ccc(-n2nc(C(F)(F)F)cc2-c2ccc3c(ccc4ccccc43)c2)cc1 | mouse | plasma | oral | 80 mg/kg | single dose | AUC(0-t) | 41400 ng·h/mL
CCC[C@@](N)(CO)CCc1ccc(OCCCCCC(C)C)cc1 | mouse | plasma | intraperitoneal | 10 mg/kg |  | AUC(0-t) | 1060 nM·h
Cc1cc(C)nc(Nc2ncc(C(=O)NCCc3c(C)[nH]c4ccccc34)cn2)c1 | C57BL/6 mouse | plasma | intraperitoneal | 4.4 mg/kg |  | AUC(0-inf) | 155 ng·h/mL
